MC4R antag cAMP: human MC4R antagonism in cAMP assay; P32245; MC4R-expressing cells, MTII-stimulated cAMP, LANCE TR-FRET; inhibition, % at 6.5 µM; 360,000 tested, 0.48% active; AID 540295;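 active = inhibition above its plate's cutoff, the mean of tested wells on that plate plus 3 SD, cut at about 29% in these data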;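 note: 0% = Melanotan II alone and 100% = Melanotan II plus saturating MCL0020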
Target sequence (P32245 whole entry, looked up): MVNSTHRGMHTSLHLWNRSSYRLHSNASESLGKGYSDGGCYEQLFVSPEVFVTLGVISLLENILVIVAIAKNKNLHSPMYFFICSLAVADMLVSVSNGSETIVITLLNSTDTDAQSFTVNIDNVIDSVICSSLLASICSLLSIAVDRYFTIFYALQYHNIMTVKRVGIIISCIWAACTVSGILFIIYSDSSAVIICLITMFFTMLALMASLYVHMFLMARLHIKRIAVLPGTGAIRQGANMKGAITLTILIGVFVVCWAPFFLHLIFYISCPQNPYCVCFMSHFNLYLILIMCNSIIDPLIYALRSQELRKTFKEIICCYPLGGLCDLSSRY
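Material – human MC4R-expressing U2OS cells · Repeats – no replicates · Detection – TR-FRET with Eu-cAMP and labeled anti-cAMP, 671 nm · Times – compound 30 min, challenge 1 h, detection 1 h · Compound – single nominal compound dose of 6.5 µM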
Bfl-1 A1 inh: inhibitors of the anti-apoptotic protein A1, read as caspase activation. caspase activation, % (no concentration beside the values). MEF A1-2A-BIM cells, Caspase-Glo 3/7 luminescence, 3 h; percent of clofoctol response, vehicle zero. 330,000 tested, 0.066% active;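 active = over half of replicate activation scores above 10%, or exactly half above 10 with the replicate mean above 10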
XBP1 UPR activ: adaptive UPR (XBP1) activation. activation, % at 20 µM. CHO-XBP1 luciferase reporter, IRE1-XBP1 UPR activation, luminescence; percent of tunicamycin response, DMSO as zero. 330,000 tested, 0.33% active;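 active = versus positive control, 20 µM dose yields 30% or more activation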;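 note: 100% = tunicamycin at 10 µg/mL and 0% = DMSO only wells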
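Material: CHO-XBP1 cells stably carrying IRE1-XBP1-driven luciferase reporter | Medium: F12 with 10% serum | Compound dosing: 20 µM single concentration, DMSO 1% | Incubation: Overnight seeding at 37 °C, 6 h compound treatment at 37 °C | Detection: Steady-Glo luminescence read | Read-out basis: % activation of reporter signal versus tunicamycin and DMSO controls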
MC4R barr agon: human MC4R agonism via beta-arrestin | U2OS MC4R beta-arrestin complementation, luminescence; percent of melanotan II response, DMSO zero | 360,000 tested, 0.98% active | activation, % at 8.9 µM | P32245;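 active = activation above a per-plate cutoff, the mean activation of sample wells on that plate plus 3 SD, cut at about 8% in these data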
UPR CHOP act: activators of apoptotic arm of unfolded protein response (CHOP) | CHO-CHOP luciferase reporter, UPR activation, luminescence; percent of tunicamycin response over DMSO baseline | 330,000 tested, 0.34% active | activation, % at 10 µM | AID 449763;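 active = at 10 µM dose, activation of 40% or more, normalized to positive control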;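 note: 100% = tunicamycin at 10 µg/mL and 0% = DMSO alone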
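Assay system: CHO cells with stable CHOP pathway luciferase reporter; Buffer or medium: F12 plus 10% serum; Times: 16-18 h cell attachment, then 6 h compound exposure, 37 °C; Signal: luciferase luminescence; Read-out basis: percent activation relative to tunicamycin control; Control set: tunicamycin high control, DMSO low control.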
UPR CHOP confirm: confirmation of apoptotic unfolded protein response (CHOP) activators; shares compounds with UPR CHOP act; CHO-CHOP cells, CHOP-luciferase reporter luminescence; percent of tunicamycin response, DMSO as zero; activation, % at 10 µM; 1,000 tested, 64% active; AID 463112; in the data active = activation above about 33%;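 note: 0% = DMSO wells and 100% = tunicamycin 10 µg/mL wells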
The depositor's hits bear a star; / = no result given. A selection: hits, their analogues and other compounds. The true share with any hit is near 2%.

SMILES	MC4R antag cAMP	Bfl-1 A1 inh	XBP1 UPR activ	MC4R barr agon	UPR CHOP act	UPR CHOP confirm
CC1(C(=O)NS(=O)(=O)c2ccc(Cl)cc2)CCN1C(=O)c1ccco1 (centres undefined)	3.2	/	/	-0.6	/	/
O=C(N=C1c2ccccc2CN1c1ccccc1)c1cccc([N+](=O)[O-])c1	18.9	-2.6	0.1	2.0	2.7	/
C/C(=N\NC(=O)c1cccc2ccccc12)c1ccccn1	11.7	/	1.4	-6.7	331.8*	339.4*
C/C(=N\Nc1nc2ccccc2[nH]1)c1cc2ccccc2o1	-3.1	-1.2	13.1	4.6	2.0	/
COC(=O)c1cc(=O)n(CCc2ccc(OC)cc2)c(=Nc2ccc(F)c(Cl)c2)s1	10.4	1.3	10.5	1.1	60.2*	39.8*
COc1ccc(-c2cc(NC=O)c3ncc(-c4cc(OC)c(OC)c(OC)c4)n3c2)cc1	-27.4	/	/	1.3	/	/
COc1cc(/C=C/[N+](=O)[O-])ccc1OC(=O)c1cc2ccccc2oc1=O	18.4	1.2	-10.0	-2.7	119.5*	-3.7
COc1cccc(CN(Cc2ccco2)S(=O)(=O)c2ccc(S(=O)(=O)NCc3ccccc3)cc2)c1OC	4.5	-0.8	0.1	1.3	2.0	/
O=C(OCc1ccc([N+](=O)[O-])cc1)c1cnc(Cl)c(Cl)c1	11.7	-0.2	-0.4	-1.8	-0.4	/
CC1CC(C)CN(C(=O)c2nn(C)c3c2CS(=O)(=O)c2ccccc2-3)C1 (centres undefined)	2.7	0.3	-2.9	1.4	0.8	/
N#Cc1c(N)c(C(=O)c2ccccc2)n2c1CCC2	1.4	-0.1	0.6	-1.2	54.0*	3.6
Oc1ccc(Nc2nc(-c3ccc4ccccc4c3)cs2)cc1	12.6	0.0	16.5	0.8	62.9*	30.1
COc1cc(/C=C/C(=O)c2ccc3c(c2)OCCO3)cc(Br)c1OCC(=O)N(C)C	6.8	-0.4	13.5	-1.0	135.3*	271.6*
Cc1ccc(-c2nc(NC(=O)c3nn(C)cc3[N+](=O)[O-])sc2C)cc1C	-5.6	38.9*	12.5	2.6	65.2*	67.9*
S=C(Nc1ccccn1)c1ccccn1	1.1	-5.0	16.1	-1.4	165.1*	126.1*
COC(=O)c1cc(=O)n(Cc2ccc3c(c2)OCO3)c(=Nc2ccc(F)c(Cl)c2)s1	-3.3	0.2	2.5	0.2	61.6*	72.8*
C[C@H](CO)N1C[C@H](C)[C@@H](CN(C)C(=O)Nc2ccc(C(F)(F)F)cc2)Oc2c(NC(=O)Nc3ccc4c(c3)OCO4)cccc2C1=O	17.4	0.0	-0.9	-0.6	2.0	/
CC1(C)CC1C(=O)Nc1ccc([N+](=O)[O-])cc1Br (centres undefined)	-1.4	0.0	-0.1	-2.8	-0.3	/
COc1cccc(C(NC(C)=O)c2nc(-c3cccc(C#N)c3)cs2)c1 (centres undefined)	-0.2	/	/	0.0	/	/
S=C1SCN(CC2CC2)CN1CC1CC1	-1.6	-0.6	1.0	-1.4	81.8*	86.0*
N#Cc1ccccc1S(=O)(=O)N1CCN(C(=O)CN(Cc2ccco2)Cc2cccs2)CC1	2.9	/	/	-0.7	/	/
C/C(=N\NC(=O)c1cc(O)ccc1O)c1cccc(NC(=O)c2ccc(Cl)cc2)c1	8.3	-2.0	11.4	-4.5	71.9*	5.1
Cc1ccc2nc(Cl)c3nnnn3c2c1	22.1	0.5	-7.3	-2.6	139.2*	-6.5
C/C(=N\NC(=O)c1ccccc1OCc1ccc(F)cc1)c1ccccn1	10.6	-2.3	17.6	-3.9	109.3*	99.2*
COc1ccccc1NC(=O)c1cnc(SCC(=O)NCC2CCCO2)n(C)c1=O (centres undefined)	19.6	0.0	-1.7	-2.9	57.4*	33.9*
SMILES	MC4R antag cAMP	Bfl-1 A1 inh	XBP1 UPR activ	MC4R barr agon	UPR CHOP act	UPR CHOP confirm
Cc1nc([N+](=O)[O-])c(Br)n1CC(=O)c1ccc(Cl)cc1	10.2	-0.3	-5.7	-0.7	57.6*	59.7*
COc1ccc(C(=O)N/N=C(\C)c2ccccn2)cc1OC	-8.0	-1.4	5.0	-2.9	355.2*	284.2*
COC(=O)Cn1c(=NC(=O)c2ccc([N+](=O)[O-])s2)sc2cc(Br)ccc21	/	0.5	11.4	/	49.5*	24.0
Cc1cccc(C)c1NC(=O)c1nc(S(=O)(=O)Cc2ccccc2)ncc1Cl	-0.8	/	-11.2	-5.7	239.2*	270.5*
COC(=O)c1cc(NC(=O)Nc2cccc(Cl)c2)ccc1Cl	-1.9	-0.8	4.6	2.4	9.0	/
CC(C)Oc1cc(F)ccc1-c1cc(C(=O)NCc2ccccn2)[nH]n1	-3.5	/	/	-0.2	/	/
O=C(/C=C\c1ccccc1OC(=O)c1ccccc1F)c1cc2ccccc2o1	-11.5	-1.3	12.3	-1.3	54.9*	286.8*
Cc1cc(C)cc(N2C(=O)CC(Sc3nnnn3-c3ccccc3)C2=O)c1 (centres undefined)	27.3	1.0	-5.0	0.4	55.7*	27.6
CC(C)=C[C@H]1C[C@H](C)[C@H]2CC[C@H](C)c3c(O[C@@H]4O[C@@H](C)[C@@H](O)[C@@H](O)[C@@H]4O)c(O)c(C)c1c32	-1.9	/	/	-0.7	/	/
COC(=O)C1=C(C)N(c2ccc(C)c(C)c2)/C(=C/c2ccco2)C1=O	4.3	0.7	14.2	-1.2	68.5*	46.9*
CC1=Nc2ccccc2/C1=C/c1c(N)n2c(S(=O)(=O)C(C)C)nsc2nc1=O	11.9	-0.5	1.8	-2.7	0.8	/
Oc1c(Cl)cc(CN2CCCCC2)c2cccnc12	7.1	-0.2	26.6	-1.2	83.6*	73.9*
CCOc1ccc(OCc2ccc(C(=O)N/N=C(\C)c3ccccn3)cc2)cc1	2.6	-0.2	/	-2.6	/	/
Oc1ccc(CN2CCN(c3ccccc3)CC2)c2cccnc12	8.4	0.9	16.1	-0.1	67.2*	50.1*
Cc1ccc(NC(=O)COC(=O)c2cccc3c2C(=O)c2ccccc2C3=O)c(C)c1	10.4	0.7	7.5	-2.1	0.6	/
O=S(=O)(NC1CCCCC1Oc1ccccc1)c1ccc(Cl)cc1 (centres undefined)	-0.4	-0.3	2.9	1.8	-0.2	/
CC(=O)c1cc2c(cc1NC(=O)CSc1ncccn1)OCO2	-6.2	/	/	0.1	/	/
CCSc1nnc(NC(=O)c2ccco2)s1	2.8	-1.0	0.3	-1.8	-1.6	/
Cc1ccc(CN2CCN(/N=C/c3ccc(C(=O)O)cc3)CC2)cc1	-4.3	0.2	0.1	-2.4	1.0	/
C/C(=N/NC(=O)c1ccccn1)c1ccncc1	20.5	-3.1	0.4	3.1	3.1	/

Screening data deposited in PubChem BioAssay by several laboratories.
